Assay results reported in PMC2134812 (The Journal of Cell Biology, 1997).
“Also recorded” adds a separate entry of the source.

B1: NGF: mature 118aa NGF peptide (protein)
chain: SSTHPVFHMGEFSVCDSVSVWVGDKTTATDIKGKEVTVLAEVNINNSVFRQYFFETKCRASNPVESGCRGIDSKHWNSYCTTTHTFVKALTTDEKQAAWRFIRIDTACVCVLSRKATRRG

Legend:
[1] = target: specific receptors (binding sites) for LIP2 on B5 human prostatic adenocarcinoma cells (human (endogenous in B5)); assay: radioligand binding
PC12 cells [2] = assay: F-actin redistribution in PC12 cells; type: cell-based, rat
Outline: (§1)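 B5 cells and PC12 cells were seeded in RPMI-1640 with 1% horse serum, with PC12 cells on poly-D-lysine. After 18 h, cells were exposed for 2 min at 37°C to test peptide (10−7, 10−8 or 10−9 M) or 100 ng/ml NGF. For PC12, a control peptide was used at 10−6 and 10−7 M. Cells were PBS-washed, fixed in 3% paraformaldehyde for 20 min and permeabilised in 0.1% Triton X-100 for 2 min. F-actin was stained with phallacidin–BODIPY or phalloidin–rhodamine and examined by fluorescence microscopy.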

B5 and SH-SY5Y cells = assay: Competition of 125I-LIP2 binding; design: species or system human; conditions: 2 μM competitor, preincubated 1 h at 4°C, 10 nM 125I-LIP2
Trk protein [3] = assay: Trk tyrosine phosphorylation in PC12 cells overexpressing TrkA; type: cell-based; conditions: 200 ng/ml NGF, 5 min
Outline: (§2)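 Confluent B5 cells or TrkA-overexpressing PC12 cells (10–15-fold TrkA) were stimulated for 5 min with test peptide at 10−9 or 10−7 M, or with NGF at 200 ng/ml. Lysates were immunoprecipitated with a pan-Trk antibody against the TrkA C-terminus and run on 7.5% SDS-PAGE. Blots were probed overnight at 4°C with HRP-anti-phosphotyrosine (1:2,500) and detected by ECL. They were then stripped and reprobed with pan-Trk antibody as a loading control.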

Trk protein [4] = conditions: ref Kaplan et al., 1991; cited from earlier work
chick embryo DRG ganglia = assay: Neurite outgrowth in dorsal root ganglia; type: cell-based; conditions: 10 ng of mouse NGF; data not shown
Outline: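 Dorsal root ganglia were dissected from 9-day-old chick embryos. They were cultured with test peptides at 10−7, 10−8 and 10−9 M, or with 10 ng mouse NGF. Neurite outgrowth was scored.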

B5 cells = assay: F-actin redistribution in B5 cells; type: cell-based, human; conditions: 2 min at 37°C; LIP1, LIP2 or 100 ng/ml NGF
Outline: as §1

PC12 cells [5] = assay: Neurite outgrowth in PC12 cultures; type: cell-based, rat; conditions: NGF-treated; data not shown
Trk protein [6] = assay: Trk tyrosine phosphorylation in B5 cells; type: cell-based, human; conditions: 200 ng/ml NGF, 5 min
Outline: as §2

| Molecule | Inhibition of 125I-LIP2 binding (in words) (B5 and SH-SY5Y cells) | further results |
| --- | --- | --- |
| 125I-LIP2 (iodinated 38aa synthetic peptide, sequence -40 to -3 of the rat NGF precursor) |  | Kd, high affinity binding site [1]: 2.8 nM; Kd, low affinity binding site [1]: 48 nM |
| LIP2 (38aa synthetic peptide, sequence -40 to -3 of the rat NGF precursor), unlabelled |  | Kd [1]: 200 to 400 nM |
| [Tyr^8] bradykinin (RPPGFSPYR; Bradykinin; UniProt P01042 381-389, looked up, variant F8Y) |  | F-actin redistribution, control peptide (PC12 cells [2]; 10^−6 and 10^−7 M): had no effect |
| aprotinin | No significant inhibitory effect |  |
| bombesin | No significant inhibitory effect |  |
| cytochrome c | No significant inhibitory effect |  |
| epidermal growth factor | No significant inhibitory effect |  |
| leupeptin | No significant inhibitory effect |  |
| methionine enkephalin | No significant inhibitory effect |  |
| neurotensin | No significant inhibitory effect |  |
| pepstatin A | No significant inhibitory effect |  |
| somatostatin | No significant inhibitory effect |  |
| substance P | No significant inhibitory effect |  |
| ubiquitin | No significant inhibitory effect |  |
| vasoactive intestinal peptide [vasoactive intestinal peptide (VIP)] | No significant inhibitory effect |  |
| vasopressin | No significant inhibitory effect |  |
| α2-macroglobulin | No significant inhibitory effect |  |
| α-melanocyte stimulating hormone | No significant inhibitory effect |  |
| B1 | did not show any significant inhibition | Trk tyrosine phosphorylation, NGF (Trk protein [3]): phosphorylation of Trk; Time to trk tyrosine phosphorylation by NGF (Trk protein [4]): ≤ 1 min; Neurite outgrowth, NGF (chick embryo DRG ganglia): dense neurite outgrowth; F-actin redistribution (B5 cells): neither NGF nor the peptides induced F-actin rearrangement in B5 cells; also recorded: had no effect on B5 cells; F-actin redistribution, NGF (PC12 cells [2]; 2 min at 37°C, 100 ng/ml NGF): more abundant ruffling; Neurite outgrowth, NGF (PC12 cells [5]): dense neurite outgrowth; Trk tyrosine phosphorylation, NGF (Trk protein [6]): phosphorylation of Trk |
